In ChEMBL document CHEMBL1138069, “Synthesis and SAR of 1,3-disubstituted cyclohexylmethyl urea and amide derivatives as non-peptidic motilin receptor antagonists” (Bioorg Med Chem Lett, 2006):
The source made the active and inactive calls. The calls are words filed in the database; no cut-off is given here.

Key:
[1] = target: Motilin receptor (Oryctolagus cuniculus) (UniProt A5A4K8); test: Agonist activity at rabbit duodenum motilin receptor by tissue contractility assay at 10 uM; type: functional
Motilin receptor (Oryctolagus cuniculus), sequence (A5A4K8 as listed by the source): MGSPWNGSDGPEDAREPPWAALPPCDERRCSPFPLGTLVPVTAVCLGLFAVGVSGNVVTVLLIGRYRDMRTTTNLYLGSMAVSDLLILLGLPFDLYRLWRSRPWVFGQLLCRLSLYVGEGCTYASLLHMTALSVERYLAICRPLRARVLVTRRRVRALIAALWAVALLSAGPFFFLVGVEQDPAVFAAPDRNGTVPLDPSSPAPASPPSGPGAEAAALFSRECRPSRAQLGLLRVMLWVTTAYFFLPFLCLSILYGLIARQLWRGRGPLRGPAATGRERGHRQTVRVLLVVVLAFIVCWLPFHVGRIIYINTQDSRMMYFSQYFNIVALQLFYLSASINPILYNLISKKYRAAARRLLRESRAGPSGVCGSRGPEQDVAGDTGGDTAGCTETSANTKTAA

[2] = target: T1, Motilin receptor (Homo sapiens, UniProt O43193); test: Agonist activity at human motilin receptor transfected in HEK293 cells assessed as inhibition of motilin-induced intracellular calcium mobilization at 30 uM; type: functional, cell-based
T1 sequence (O43193 whole entry): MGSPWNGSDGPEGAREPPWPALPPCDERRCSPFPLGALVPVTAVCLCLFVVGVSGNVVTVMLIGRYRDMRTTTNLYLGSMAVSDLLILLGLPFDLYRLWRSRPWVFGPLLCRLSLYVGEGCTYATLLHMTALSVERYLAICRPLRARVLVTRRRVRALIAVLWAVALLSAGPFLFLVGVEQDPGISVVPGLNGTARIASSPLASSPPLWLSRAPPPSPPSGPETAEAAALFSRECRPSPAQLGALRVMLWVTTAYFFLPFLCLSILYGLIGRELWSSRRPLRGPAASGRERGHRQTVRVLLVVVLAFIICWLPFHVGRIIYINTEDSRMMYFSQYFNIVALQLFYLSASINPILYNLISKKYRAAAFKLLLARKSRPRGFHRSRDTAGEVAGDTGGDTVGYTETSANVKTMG

[3] = target: T1, Motilin receptor; test: Activity at human motilin receptor transfected in HEK293 cells assessed as inhibition of motilin-induced intracellular calcium mobilization; type: functional, cell-based
[4] = target: T2, Motilin receptor (Oryctolagus cuniculus, UniProt A5A4K8); test: Inhibition of [125]I-motilin binding to rabbit motilin receptor
T2 sequence (A5A4K8 whole entry): as the sequence (A5A4K8 as listed by the source) above
Outline: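 Rabbit colon membranes, homogenized in Tris–HCl pH 7.5 and centrifuged, with the pellet stored frozen. Bound tracer was separated by centrifugation. Nonspecific binding was taken with unlabeled porcine motilin. IC50 values are means of at least two separate determinations.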

[5] = target: Motilin receptor (Oryctolagus cuniculus) (UniProt A5A4K8); test: Inhibition of [125]I-motilin binding to rabbit motilin receptor at 1 uM
[6] = target: T2, Motilin receptor; test: Inhibition of [125]I-motilin binding to rabbit motilin receptor
[7] = target: T2, Motilin receptor; test: Activity at rabbit duodenum motilin receptor by tissue contractility assay; type: functional

| Structure (SMILES) | Activity [1] | Activity [2] | IC50 [4] [nM] | inhibition [5] [%] | also measured |
| --- | --- | --- | --- | --- | --- |
| CC(C)(C)C(=O)N(Cc1ccccc1)[C@@H]1CCC[C@H](CN(C(=O)c2ccc(F)cc2)c2cccc(OCCN3CCCC3)c2)C1 | inactive | inactive | – | – | IC50 [3]: 338 nM |
| O=C(Nc1ccccc1)N(CC1CCCC(N(Cc2ccccc2)C(=O)CCc2ccccc2)C1)c1cccc(OCCN2CCOCC2)c1 (stereo unspecified) | – | – | 730 | – | – |
| O=C(Nc1ccccc1)N(CC1=C[C@@](Cc2cccc(Cl)c2)(NC(=O)C(Cl)(Cl)Cl)CC1)c1cccc(OCCN2CCOCC2)c1 | – | – | 10 | – | – |
| O=C(c1ccc(F)cc1)N(CC1CCCC(N(Cc2cccc([N+](=O)[O-])c2)C(=O)C(Cl)(Cl)Cl)C1)c1cccc(OCCN2CCCC2)c1 (stereo unspecified) | inactive | inactive | 14 | – | IC50 [3]: 52 nM |
| O=C(Nc1ccccc1)N(CC1=C[C@@](Cc2ccccc2)(NC(=O)C(Cl)(Cl)Cl)CC1)c1cccc(OCCN2CCOCC2)c1 | – | – | 20 | – | – |
| CC(C)(C)C(=O)N(Cc1ccccc1)[C@H]1CCC[C@@H](CN(C(=O)c2ccc(F)cc2)c2cccc(OCCN3CCCC3)c2)C1 | inactive | inactive | – | – | IC50 [3]: 2480 nM |
| O=C(Nc1ccccc1)N(c1cccc(OCCN2CCOCC2)c1)C1CCC(CN(Cc2cccc(Cl)c2)C(=O)C(Cl)(Cl)Cl)C1 (stereo unspecified) | – | – | – | 4 | – |
| CC(C)(C)C(=O)N(Cc1ccccc1)C1CCCC(CN(C(=O)c2ccc(F)cc2)c2cccc(OCCN3CCOCC3)c2)C1 (racemic) | inactive | inactive | 772 | – | – |
| CC(C)(C)C(=O)N(Cc1ccccc1)C1CCCC(CN(C(=O)Nc2ccccc2)c2cccc(OCCN3CCCC3)c2)C1 (racemic) | – | – | – | – | IC50 [6]: 21 nM |
| O=C(c1ccc(F)cc1)N(CC1CCCC(N(Cc2ccccc2)C(=O)C(Cl)(Cl)Cl)C1)c1cccc(OCCN2CCCC2)c1 (racemic) | inactive | inactive | 58 | – | IC50 [7]: 27 nM |
| O=C(Nc1ccccc1)N(CC1CCCC(N(Cc2ccccc2)C(=O)c2cccc([N+](=O)[O-])c2)C1)c1cccc(OCCN2CCOCC2)c1 (racemic) | – | – | 1160 | – | – |
| O=C(Nc1ccccc1)N(CC1CCCC(N(Cc2cccc([N+](=O)[O-])c2)C(=O)C(Cl)(Cl)Cl)C1)c1cccc(OCCN2CCOCC2)c1 (racemic) | – | – | 35 | – | – |
| O=C(Nc1ccccc1)N(CC1CCCC(N(Cc2ccccc2)C(=O)c2ccco2)C1)c1cccc(OCCN2CCOCC2)c1 (racemic) | – | – | 656 | – | – |
| O=C(Nc1ccccc1)N(CC1CCCC(N(Cc2ccccc2)C(=O)C(Cl)(Cl)Cl)C1)c1cccc(OCCN2CCOCC2)c1 (racemic) | – | – | 957 | – | – |
| CC(C)(C)C(=O)N(Cc1ccccc1)C1CCCC(CN(C(=O)c2ccc(F)cc2)c2cccc(OCCN3CCCC3)c2)C1 (racemic) | inactive | inactive | – | – | IC50 [3]: 990 nM |
| COc1cccc(C(=O)N(Cc2cccc(Cl)c2)C2CCCC(CN(C(=O)Nc3ccccc3)c3cccc(OCCN4CCOCC4)c3)C2)c1 (racemic) | – | – | 650 | – | – |
| O=C(c1ccc(F)cc1)N(CC1CCCC(N(Cc2cccc(Cl)c2)C(=O)C(Cl)(Cl)Cl)C1)c1cccc(OCCN2CCCC2)c1 (racemic) | inactive | inactive | 58 | – | IC50 [3]: 267 nM |
| O=C(c1ccc(F)cc1)N(CC1CCCC(N(Cc2cccc(Cl)c2)C(=O)C(Cl)(Cl)Cl)C1)c1cccc(OCCN2CCCCC2)c1 (racemic) | inactive | inactive | 63 | – | IC50 [3]: 228 nM; IC50 [7]: 21 nM |
| CC(C)(C)C(=O)N(Cc1ccccc1)C1CCCC(CN(C(=O)Nc2ccccc2)c2cccc(OCCN3CCOCC3)c2)C1 (racemic) | – | – | – | 50 | – |
| COc1cccc(C(=O)N(Cc2cccc(Cl)c2)C2CCC(CN(C(=O)Nc3ccccc3)c3cccc(OCCN4CCOCC4)c3)CC2)c1 (racemic) | – | – | – | 6 | – |
| COc1cccc(C(=O)NC2CCCC(CN(C(=O)Nc3ccccc3)c3cccc(OCCN4CCOCC4)c3)C2)c1 (racemic) | – | – | – | 26 | – |
| O=C(Nc1ccccc1)N(CC1CCCC(N(Cc2cccc(C(F)(F)F)c2)C(=O)C(Cl)(Cl)Cl)C1)c1cccc(OCCN2CCOCC2)c1 (racemic) | – | – | – | 58 | – |
| O=C(Nc1ccccc1)N(CC1CCCC(N(Cc2cccc(Cl)c2)C(=O)C(Cl)(Cl)Cl)C1)c1cccc(OCCN2CCOCC2)c1 (racemic) | – | – | – | 23 | – |
| O=C(Nc1ccccc1)N(CC1CCCC(N(Cc2ccccc2)C(=O)c2ccc(-c3ccccc3)cc2)C1)c1cccc(OCCN2CCOCC2)c1 (racemic) | – | – | – | 3 | – |
| O=C(Nc1ccccc1)N(CC1CCCC(NCc2cccc(Cl)c2)C1)c1cccc(OCCN2CCOCC2)c1 (racemic) | – | – | – | 28 | – |
